Compound activity from PubChem.
A selection: hits, their analogues and other compounds. The true share with any hit is near 2.3%.
SKN-1 inh = inhibitors of C. elegans SKN-1; C. elegans VP596 Pgst-4::GFP/RFP ratio, acrylamide-induced, 24 h; inhibition, % at 21.8 µM; 360,000 compounds, 0.49% hits; AID 624304;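 active = interference check ratio from 0.5 to 1.5 plus GFP to RFP signal ratio inhibition reaching or exceeding a fixed threshold, cut at about 30% in these data, passing the limit was not always enough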
ATG4B inhibitor = inhibitors of human ATG4B cysteine protease | Q9Y4P1 | ATG4B cleavage of LC3-PLA2, NBD-HPC fluorescence, 1 h | inhibition, % at 8.33 µM | 340,000 compounds, 0.51% hits | AID 504462; in the data active = inhibition above about 40%
Target sequence (Q9Y4P1 whole entry, looked up): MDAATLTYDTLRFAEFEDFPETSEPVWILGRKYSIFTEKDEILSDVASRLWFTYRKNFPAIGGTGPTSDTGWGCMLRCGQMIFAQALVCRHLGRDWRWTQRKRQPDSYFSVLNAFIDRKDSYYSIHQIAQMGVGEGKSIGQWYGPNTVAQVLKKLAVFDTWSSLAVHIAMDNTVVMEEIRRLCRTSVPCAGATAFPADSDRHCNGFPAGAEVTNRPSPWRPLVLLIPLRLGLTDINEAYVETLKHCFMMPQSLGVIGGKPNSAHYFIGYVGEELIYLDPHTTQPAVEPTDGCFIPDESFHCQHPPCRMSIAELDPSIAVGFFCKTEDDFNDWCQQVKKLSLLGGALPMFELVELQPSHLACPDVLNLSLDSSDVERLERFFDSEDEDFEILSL
MPTP inh = permeability transition pore inhibition; isolated mouse mitochondria, Ca2+ swelling absorbance, 30 min; 360,000 compounds, 1.4% hits; inhibition, % at 10 µM;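 active = inhibition of 50% or more, scaled per plate between neutral and stimulator controls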
MT1-MMP act inh = inhibitors of human MT1-MMP activation. P50281. HT1080 RFP-PRO-GFP cells, GFP/RFP ratio fluorescence, overnight; percent of plate control window, DMSO zero. GFP/RFP ratio change, % at 20 µM. 360,000 compounds, 0.061% hits. AID 651647;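 active = GFP/RFP ratio change of at least 30% with cell ATP level not reduced by more than half and red fluorescence within 50% of control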
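Read-out: GFP/RFP fluorescence ratio; Test system: RFP-PRO-GFP reporter HT1080 cells; Compound dosing: single-point 20 µM compound, 1% DMSO; Times: overnight compound exposure at 37 °C.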
MPTP counter = mitochondrial membrane potential, counter-screen | shares compounds with MPTP inh | isolated mitochondria, Rhodamine 123 fluorescence | inhibition, % at 10 µM | 5,000 compounds, 78% hits | AID 624504; in the data active = inhibition above about 22%
MPTP swell DR = dose response confirmation of mitochondrial permeability transition pore inhibitors; shares compounds with MPTP inh; isolated mitochondria swelling, absorbance; IC50, µM; 780 compounds, 58% hits; in the data active = IC50 below about 20 µM
MPTP cs DR = active in counter-screen for permeability transition pore inhibitors; 780 compounds, 49% hits; shares compounds with MPTP inh; IC50, µM; isolated mitochondria counterscreen, fluorescence read-out; in the data active = IC50 below about 80 µM
Numbers stand for hits; – = inactive; · = no result given.

SMILES	SKN-1 inh	ATG4B inhibitor	MPTP inh	MT1-MMP act inh	MPTP counter	others
Cc1cc(Nc2cccc([N+](=O)[O-])c2)n2c(nc3ccccc32)c1C#N	–	–	67	–	93
Clc1ccc(N/N=C/c2ccncc2)cc1Cl	–	–	70	–	56
O=C(COC(=O)/C=C/c1ccc(F)cc1)Nc1ccc2[nH]c(=O)[nH]c2c1	–	–	–	–	·
Cc1ccc(C(=O)N2CCN(S(=O)(=O)c3ccccc3)CC2)s1	–	–	–	–	·
Cc1ccc(-c2nc3ccccc3[nH]2)cc1NC(=O)c1ccc2c(c1)OCO2	–	–	–	–	·
Cc1ccnc(NC(=O)Nc2ccc(Br)cc2Cl)c1	–	–	–	–	·
CC(Oc1ccc(Br)cc1Cl)C(=O)Nc1ccncc1 (stereo unspecified)	–	–	77	–	80
COc1cccc2cc(C(=O)N3CCc4ccccc43)c(=O)oc12	–	–	–	–	·
CC(C)c1ccc(-c2csc(NC(=O)c3cccs3)c2C(=O)O)cc1	–	–	62	–	56
Cc1cccc(N=C2NC(=O)/C(=C/c3cccn3C)S2)c1	–	–	–	–	·
S=C(NCCSCc1ccccc1Cl)Nc1ccccc1	–	–	82	–	104
O=[N+]([O-])c1ccc(/C=C/c2nc3ccc([N+](=O)[O-])cc3[nH]2)cc1	–	–	98	–	64
CCSc1nc2sc3c(c2c(=O)n1C1CCCCC1)CCN(C)C3	–	–	50	–	30
CN1C(=CC=C2C=C(I)C(=O)C(I)=C2)C(C)(C)c2ccccc21	–	–	66.6	–	–
FC(F)Oc1ccc(NC(=S)NCC2COc3ccccc3O2)cc1 (stereo unspecified)	–	–	85	–	98
CCOC(=O)[C@]12CCCC=C1N(Cc1cccc3ccccc13)C(=O)[C@H](CC(=O)NCCCN1CCCC1=O)C2	–	·	–	–	·
COC(=O)/C=C1\SC(=NC(=O)c2cccc(Cl)c2)NC1=O	–	–	60	–	37
COc1cccc(NC(=O)C(=O)NCCC2CCCCN2S(=O)(=O)c2ccccc2)c1 (stereo unspecified)	–	–	–	–	·
O=c1[nH][nH]c2c1[C@H](c1ccc(F)cc1)O[C@H](CCc1ccccc1)C2	–	·	–	–	·
C=CCCN(Cc1ccccc1)S(=O)(=O)c1cc(Br)ccc1Br	–	–	–	–	·
O=C(Nc1ccc(Cl)cc1)N(C1=NCCC1)c1ccc(OC(F)F)cc1	–	–	89.6	–	99.3
COc1ccc2sc(N(CCCN(C)C)C(=O)c3ccc(C(=O)c4ccccc4)cc3)nc2c1	–	–	80	–	–	MPTP swell DR=14;MPTP cs DR=64
O=C(/C=C/c1ccc(S(=O)(=O)N2CCOCC2)cc1)OCC(=O)c1ccc([N+](=O)[O-])cc1	–	–	–	–	·
Cn1c(=N)n(CC(O)c2ccco2)c2ccccc21 (stereo unspecified)	–	–	–	–	·
O=C(Nc1nc(-c2ccccn2)cs1)c1ccc(Br)s1	–	–	53.9	–	–
SMILES	SKN-1 inh	ATG4B inhibitor	MPTP inh	MT1-MMP act inh	MPTP counter	others
CN1CCN(c2ncnc3c2c(-c2ccccc2)cn3-c2ccc(F)cc2)CC1	–	–	79.5	–	–	MPTP swell DR=19.9;MPTP cs DR=–
OCCNCc1cccc(OCc2ccc(Cl)cc2)c1	–	–	64	–	–	MPTP swell DR=5.6;MPTP cs DR=–
Cc1c(C(=O)O)sc2nc(-c3cccs3)cc(C(F)(F)F)c12	–	–	–	–	·
OCCCNc1ncnc2c1cnn2-c1ccc(Cl)cc1	–	–	–	–	·
COC(=O)/C=C1/SC(=NC(=O)c2ccccc2)NC1=O	–	–	–	–	·
O=C(Nc1cc(Oc2ccc(Cl)cc2)cc([N+](=O)[O-])c1)c1ccco1	–	–	91	–	74
CSc1nc(-c2cccs2)c(C#N)c(=O)[nH]1	–	–	–	–	·
CC(=O)c1cccc(NS(=O)(=O)c2ccc(N/C=C\C(=O)c3ccc(C)cc3)cc2)c1	–	–	106	–	85
COc1ccccc1NS(=O)(=O)c1ccc(NN=C2CCCC2)c([N+](=O)[O-])c1	–	–	60.0	–	46.9
O=C(NCc1csc2ccc(Cl)cc12)Nc1cccc2ccccc12	–	–	–	–	·
COc1ccc(CN2CCC(C(=O)Nc3ccc(Oc4cccnc4)cc3)CC2)c(C)c1C	–	–	83	–	91
CCOC(CNCc1cc(C)c2[nH]c3ccccc3c2c1C)OCC	–	–	–	–	·
O=C(NC(Cc1ccccc1)c1nc2ccccc2[nH]1)c1ccc(Cl)c([N+](=O)[O-])c1 (stereo unspecified)	–	–	92.6	–	91.3
CN(C)CCCNC(=S)NCC(c1ccc(Cl)cc1Cl)c1c[nH]c2ccccc12 (stereo unspecified)	–	–	77	–	–
CCOC(=O)N1CCc2c(sc3nc(SC(C)C)n(N)c(=O)c23)C1	–	–	62	–	25
CN(C)CCOC(C1CCCCC1)C1CCCCC1	–	–	74	–	–	MPTP swell DR=15;MPTP cs DR=–
COC(=O)c1cn[nH]c1NC(=S)Nc1ccc(C)cc1Cl	–	–	96	–	75
COc1ccc(CN2CC(=O)N(c3cccc(Cl)c3)C2=S)cc1OC	–	–	–	–	·
CN(CC(=O)Nc1ccc(C#N)cc1)Cc1ccc(Cl)cc1	–	–	–	–	·
Cc1onc(-c2c(F)cccc2Cl)c1C(=O)OCc1cnc(Cl)s1	–	–	52	–	–	MPTP swell DR=–;MPTP cs DR=66
O=C(CCC(=O)Nc1ccccc1)NNC(=O)COc1ccccc1	–	–	–	–	·
O=C(NCCc1ccccc1)C(=S)N1CCCCC1	–	–	–	–	·
Cc1cc(-c2ccc(C(C)C)c(S(=O)(=O)Nc3ccccn3)c2)on1	–	–	–	–	·
O=C(/C=C/Nc1ccccc1F)c1ccc(Br)cc1	–	–	–	–	·
CN(Cc1ccc(OCC(O)CN2CCCCC2)cc1)Cc1ccnc2ccccc12 (stereo unspecified)	–	–	95	–	106
Cc1cccc(Oc2cnn(C(C)(C)C)c(=O)c2Cl)c1	–	–	62	–	45
CCN(CC)c1ccc(NC(=O)COC(=O)c2ccc3ccccc3n2)cc1	–	–	–	·	·
